This note sets out measurements from ChEMBL document CHEMBL4665625, “New pyrido[3,4-g]quinazoline derivatives as CLK1 and DYRK1A inhibitors: synthesis, biological evaluation and binding mode analysis” (Eur J Med Chem, 2019).

The target of data set [1] is T1, Cyclin-dependent kinase 5/CDK5 activator 1 (Homo sapiens) (UniProt Q00535+Q15078). In words: Inhibition of recombinant human CDK5/p25 expressed in bacteria assessed as residual activity at 1 uM using histone H1 as substrate in presence of [gamma-33P]ATP relative to control. In short, it runs like this: (§1)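 Human recombinant CDK5/p25 (bacterially expressed) assayed with 0.8 μg/μl histone H1 as substrate and 15 μM [γ-33P]ATP. Residual activity versus DMSO controls, triplicate.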
T1 sequence (Q00535 whole entry): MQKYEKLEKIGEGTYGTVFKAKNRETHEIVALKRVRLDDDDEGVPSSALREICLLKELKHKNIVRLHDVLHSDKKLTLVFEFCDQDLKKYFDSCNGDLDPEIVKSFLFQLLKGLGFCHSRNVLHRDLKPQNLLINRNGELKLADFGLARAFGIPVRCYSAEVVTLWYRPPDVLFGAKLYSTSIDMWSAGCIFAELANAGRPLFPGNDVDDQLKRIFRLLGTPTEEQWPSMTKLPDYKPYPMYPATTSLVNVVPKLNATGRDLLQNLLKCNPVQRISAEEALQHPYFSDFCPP
T1 sequence (Q15078 99-307 partner limits assumed): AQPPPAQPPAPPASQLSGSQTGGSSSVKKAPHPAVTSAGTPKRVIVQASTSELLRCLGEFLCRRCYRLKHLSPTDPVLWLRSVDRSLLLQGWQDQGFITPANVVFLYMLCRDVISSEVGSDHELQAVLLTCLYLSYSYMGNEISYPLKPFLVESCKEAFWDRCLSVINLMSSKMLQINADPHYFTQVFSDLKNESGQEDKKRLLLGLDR

In data set [2] the target is T2, Glycogen synthase kinase-3 (Sus scrofa) (UniProt B2LUN4+I6LNT8). In words: Inhibition of porcine brain GSK-3alpha/beta assessed as residual activity at 1 uM using YRRAAVPPSPSLSRHSSPHQSpEDEEE as substrate in presence of [gamma-33P]ATP relative to control. The format is tissue-based. The note with it: Sus scrofa domesticus. The essentials: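 Affinity-purified porcine brain GSK-3α/β with 0.01 µg/µl GS-1 peptide (phosphoserine-primed) as substrate and 15 µM [γ-33P]ATP. Buffer was 25 mM Tris-HCl pH 7.5, 10 mM MgCl2, 1 mM EGTA, 1 mM DTT, 50 µg/ml heparin and 0.15 mg/ml BSA. Radioactive incorporation was compared with DMSO-dilution controls, in triplicate.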

In data set [3] the target is Dual specificity tyrosine-phosphorylation-regulated kinase 1A (Rattus norvegicus) (UniProt Q63470). In words: Inhibition of rat DYRK1A kinase domain (1 to 499 residues) expressed in bacteria assessed as residual activity at 10 uM using KKISGRLSPIMTEQ as substrate in presence of [gamma-33P]ATP relative to control. In short, it runs like this: (§2)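 Buffer: 10 mM MgCl2, 1 mM EGTA, 1 mM DTT, 25 mM Tris-HCl pH 7.5, 50 μg/ml heparin, 0.15 mg/ml BSA.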

Data set [4] addresses T2, Glycogen synthase kinase-3 (Sus scrofa). In words: Inhibition of porcine brain GSK-3alpha/beta assessed as residual activity at 10 uM using YRRAAVPPSPSLSRHSSPHQSpEDEEE as substrate in presence of [gamma-33P]ATP relative to control. The format is tissue-based. The following applies: Sus scrofa domesticus.
The species named for data set [5] is Sus scrofa domesticus. Kind of data set: Inhibition of porcine brain CK1delta/epsilon assessed as residual activity at 10 uM using RRKHAAIGSpAYSITA as substrate in presence of [gamma-33P]ATP relative to control. The format is tissue-based.
In data set [6] the target is Dual specificity protein kinase CLK1 (Mus musculus, UniProt P22518). In words: Inhibition of recombinant mouse CLK1 expressed in bacteria using GRSRSRSRSRSR as substrate in presence of [gamma-33P]ATP.
Chain of Dual specificity protein kinase CLK1 (P22518 whole entry, the tested form may be a part): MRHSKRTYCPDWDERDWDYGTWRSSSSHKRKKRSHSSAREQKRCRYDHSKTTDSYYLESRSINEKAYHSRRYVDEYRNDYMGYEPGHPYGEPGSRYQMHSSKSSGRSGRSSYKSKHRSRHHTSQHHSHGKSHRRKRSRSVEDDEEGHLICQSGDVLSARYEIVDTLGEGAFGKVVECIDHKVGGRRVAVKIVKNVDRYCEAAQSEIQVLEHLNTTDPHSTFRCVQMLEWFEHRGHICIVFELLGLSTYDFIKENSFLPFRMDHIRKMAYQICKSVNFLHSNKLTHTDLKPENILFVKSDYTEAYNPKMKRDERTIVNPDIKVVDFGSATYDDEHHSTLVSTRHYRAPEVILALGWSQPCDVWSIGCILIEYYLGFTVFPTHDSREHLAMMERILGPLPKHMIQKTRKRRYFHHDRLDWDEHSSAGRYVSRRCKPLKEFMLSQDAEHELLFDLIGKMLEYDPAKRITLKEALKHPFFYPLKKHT
The target of data set [7] is Dual specificity tyrosine-phosphorylation-regulated kinase 1A (Rattus norvegicus) (UniProt Q63470). In words: Inhibition of rat DYRK1A kinase domain (1 to 499 residues) expressed in bacteria assessed as residual activity at 1 uM using KKISGRLSPIMTEQ as substrate in presence of [gamma-33P]ATP relative to control. In short, it runs like this: as §2
Data set [8] has as its target Dual specificity protein kinase CLK1 (Mus musculus) (UniProt P22518). In words: Inhibition of recombinant mouse CLK1 expressed in bacteria assessed as residual activity at 1 uM using GRSRSRSRSRSR as substrate in presence of [gamma-33P]ATP relative to control.
The species named for data set [9] is Sus scrofa domesticus. In words: Inhibition of porcine brain CK1delta/epsilon assessed as residual activity at 1 uM using RRKHAAIGSpAYSITA as substrate in presence of [gamma-33P]ATP relative to control. Type of data set: tissue-based.
In data set [10] the target is T1, Cyclin-dependent kinase 5/CDK5 activator 1 (Homo sapiens). Kind of data set: Inhibition of recombinant human CDK5/p25 expressed in bacteria assessed as residual activity at 10 uM using histone H1 as substrate in presence of [gamma-33P]ATP relative to control. The essentials:
as §1

Data set [11] has as its target Dual specificity protein kinase CLK1 (Mus musculus) (UniProt P22518). In words: Inhibition of recombinant mouse CLK1 expressed in bacteria assessed as residual activity at 10 uM using GRSRSRSRSRSR as substrate in presence of [gamma-33P]ATP relative to control.
The test system of data set [12] is SH-SY5Y. In words: Antiproliferative activity against human SH-SY5Y cells assessed as cell viability at 2 uM after 48 hrs by CellTiter96 AQueous assay relative to control. The format is functional. The note with it: read-out: Activity. The essentials:
(§3)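 Cells grown in McCoy's 5a (HCT116), DMEM (SH-SY5Y, MDA-MB231, U-2 OS) or DMEM:F12 (hTERT-RPE1), each with 10% fetal calf serum, 2 mM L-glutamine, penicillin/streptomycin. Exposed to compound at 2 μM for 48 h; viability read by CellTiter96 AQueous per manufacturer, as % of DMSO-treated cells. Triplicate, mean ± SD; staurosporine as positive control.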

Data set [13] has as its system HCT-116. In words: Antiproliferative activity against human HCT116 cells assessed as cell viability at 2 uM after 48 hrs by CellTiter96 AQueous assay relative to control. The format is functional. The following applies: read-out: Activity. The essentials: as §3
Data set [14] has as its system U2OS. In words: Antiproliferative activity against human U2OS cells assessed as cell viability at 2 uM after 48 hrs by CellTiter96 AQueous assay relative to control. The following applies: read-out: Activity. Type of data set: functional. In short, it runs like this: as §3
Data set [15] relates to MDA-MB-231. Kind of data set: Antiproliferative activity against human MDA-MB-231 cells assessed as cell viability at 2 uM after 48 hrs by CellTiter96 AQueous assay relative to control. Type of data set: functional. The following applies: read-out: Activity. The essentials: as §3
Data set [16] is described as follows: Antiproliferative activity against hTERT-RPE1 cells assessed as cell viability at 2 uM after 48 hrs by CellTiter96 AQueous assay relative to control. Type of data set: cell-based, TERT-RPE1. The following applies: human, read-out: Activity. In short, it runs like this: as §3
Data set [17] has as its target Dual specificity tyrosine-phosphorylation-regulated kinase 1A (Rattus norvegicus, UniProt Q63470). In words: Inhibition of rat DYRK1A kinase domain (1 to 499 residues) expressed in bacteria using KKISGRLSPIMTEQ as substrate in presence of [gamma-33P]ATP. In short, it runs like this:
as §2

Chain of Dual specificity protein kinase CLK1 (Mus musculus) (P22518 whole entry, looked up): as the sequence (P22518 whole entry, the tested form may be a part) above

For the molecule `O=[N+]([O-])c1c2ccncc2cc2cnc(NCCCN3CCCCC3)nc12`, the Activity in [1] turned out to be 100%; in data set [2], 76%; in data set [3] it was 6%; in [4] it was 24%; in [5] it was 34%; in [7], 56%. The Activity in data set [8] was 16%; in [9] it was 100%; in data set [10], 53%; in data set [11], 7%. In addition, the IC50 in [6] came to 125 nM.
For the molecule `CN1CCN(CCCNc2ncc3cc4cnccc4c([N+](=O)[O-])c3n2)CC1`, the Activity came to 100% in [1]; 59% in data set [2]; 3% in [3]; 2% in data set [4]; 32% in data set [5]; 54% in data set [7]. Besides, the Activity in [8] worked out at 22%; in [9], 92%; in [10], 48%; in data set [11], 8%. In addition, the viability at 2 µM in data set [12] was determined as 36%; in data set [13] it was 9.7%; in [14], 2.5%; in [15] it was 11.7%. In addition, the 50% inhibitory concentration (IC50) in data set [6] worked out at 133 nM. For the same molecule, the viability at 48 h, 2 µM in data set [16] was 25.8%.
For `CN(C)CCNc1ncc2cc3cnccc3c([N+](=O)[O-])c2n1`, the Activity in data set [1] worked out at 100%; in data set [2], 70%; in data set [3], 17%; in [4], 21%; in [5] it was 36%; in data set [7], 89%. For the same molecule, the Activity came out at 22% in data set [8], 100% in data set [9], 52% in data set [10] and 5% in data set [11]. Further, the viability at 2 µM in [12] was found to be 42.7%; in data set [13], 13.3%; in [14], 3.3%; in [15], 9.4%. Besides, the IC50 in data set [6] was found to be 62 nM. The viability at 48 h, 2 µM in data set [16] came to 29.2%.
Take `CCN(CC)CCCNc1ncc2cc3cnccc3c(N)c2n1`: the Activity in data set [1] worked out at 68%; in data set [2], 61%; in data set [3], 2%; in [4], 22%; in data set [5] it was 45%; in data set [7] it was 24%. Further, the Activity was found to be 21% in [8], 68% in [9], 20% in data set [10] and 2% in data set [11]. Also, the IC50 came out at 80 nM in data set [17] and 160 nM in [6].
As to `CN(C)CCCNc1ncc2cc3cnccc3c(N)c2n1`, the Activity in [1] stood at 77%; in data set [2], 36%; in data set [3] it was 1%; in data set [4] it was 10%; in [5], 61%; in data set [7], 17%. The Activity came to 14% in data set [8], 96% in data set [9], 34% in data set [10] and 1% in [11]. In addition, the viability at 2 µM in data set [12] was 0%; in [13], 0%; in [14] it was 0%; in data set [15], 0.4%. Besides, the IC50 in [17] and in data set [6] was 120 nM in each case. Besides, in data set [16], the viability at 48 h, 2 µM worked out at 0%.
`Nc1c2ccncc2cc2cnc(NCCCN3CCCC3)nc12`: the Activity worked out at 86% in [1]; 50% in data set [2]; 1% in data set [3]; 23% in data set [4]; 23% in data set [5]; 25% in [7]. Further, the Activity in data set [8] came to 26%; in data set [9], 69%; in data set [10], 44%; in data set [11], 4%. The viability at 2 µM worked out at 92.2% in data set [12], 21% in [13], 33% in data set [14] and 22% in data set [15]. Also, the IC50 in data set [17] stood at 90 nM. Moreover, the viability at 48 h, 2 µM in data set [16] stood at 52%.
Consider `CNc1ncc2cc3cnccc3c([N+](=O)[O-])c2n1`, for which the Activity came to 73% in data set [1]; 70% in data set [2]; 13% in [3]; 51% in data set [4]; 45% in [5]; 39% in [7]. Moreover, the Activity worked out at 5% in [8], 98% in data set [9], 38% in data set [10] and 2% in [11]. In addition, the viability at 2 µM turned out to be 52% in data set [12], 22% in [13], 19.5% in data set [14] and 41% in data set [15]. The IC50 in [6] came out at 18 nM. In addition, the viability at 48 h, 2 µM in data set [16] is 36%.
As to `CN1CCN(CCNc2ncc3cc4cnccc4c(N)c3n2)CC1`, the Activity in data set [1] turned out to be 88%; in [2] it was 44%; in data set [3], 2%; in [4] it was 22%; in data set [5], 70%; in data set [7], 19%. The Activity in [8] came to 21%; in data set [9] it was 100%; in data set [10], 55%; in data set [11], 4%. The viability at 2 µM came out at 62% in data set [12], 6.1% in data set [13], 13% in data set [14] and 21.7% in data set [15]. Also, the IC50 in data set [17] was found to be 120 nM; in data set [6], 210 nM. For the same molecule, the viability at 48 h, 2 µM in [16] was 19.4%.
Take `CN[C@@H]1C[C@H]2O[C@@](C)([C@@H]1OC)n1c3ccccc3c3c4c(c5c6ccccc6n2c5c31)C(=O)NC4` [STAUROSPORINE]: the viability at 2 µM in data set [12] came out at 9.4%; in [13], 27%; in data set [14] it was 0.4%; in data set [15], 3.9%. The viability at 48 h, 2 µM in data set [16] is 9.1%.
Regarding `O=[N+]([O-])c1c2ccncc2cc2cnc(NCCCN3CCOCC3)nc12`, the Activity in data set [1] came out at 100%; in [2], 76%; in data set [3], 10%; in [4], 15%; in data set [5] it was 38%; in [7], 68%. Besides, the Activity was found to be 14% in data set [8], 100% in data set [9], 60% in data set [10] and 3% in [11]. Further, the viability at 2 µM in data set [12] is 54%; in data set [13], 16.8%; in data set [14], 27%; in data set [15], 39%. The IC50 in data set [6] came out at 120 nM. The viability at 48 h, 2 µM in [16] turned out to be 31%.

What is called IC50 is the concentration at which inhibition is half-maximal.
